From ChEMBL document CHEMBL4138161, “Discovery of simplified sampangine derivatives as novel fungal biofilm inhibitors” (Eur J Med Chem, 2018)
Converted amounts (≈) assume the structure as drawn. The source made the active and inactive calls. The calls are words filed in the database; no cut-off is given here.

Tests used:
[1] = tested on: Nannizzia gypsea; test: Antifungal activity against Microsporum gypseum Cmccfmza after 24 hrs by spectrophotometric analysis; assay type: functional
Outline: (§1)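 Broth microdilution in RPMI 1640, inoculum 5×10^3 CFU/mL, compounds from 6.4 mg/mL DMSO stocks, 35 ℃ for 24 h. Growth read as OD600; MIC80 taken as lowest concentration giving 80% growth inhibition. Triplicate.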

[2] = tested on: Candida albicans; test: Antifungal activity against fluconazole-resistant Candida albicans isolate Chang7 clinical isolate after 24 hrs by spectrophotometric analysis; assay type: functional; conditions: isolate Chang7, 24 h
Outline: (§2)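 Broth microdilution (MIC80) against fluconazole-resistant clinical C. albicans isolates from a Shanghai hospital. Strains were grown in YPD at 30 ℃. Compounds came from 6.4 mg/mL DMSO stocks and were tested over a concentration series on 5×10^3 CFU/mL inoculum in RPMI 1640 at 35 ℃ for 24 h. OD600 was read; MIC80 is the lowest concentration giving 80% growth inhibition. Done in triplicate.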

[3] = tested on: Candida parapsilosis; test: Antifungal activity against Candida parapsilosis 22019 after 24 hrs by spectrophotometric analysis; assay type: functional; conditions: Lodderomyces parapsilosis, 22019, 24 h; outline: as §1
[4] = tested on: Nakaseomyces glabratus; test: Antifungal activity against Candida glabrata 537 after 24 hrs by spectrophotometric analysis; assay type: functional; conditions: Nakaseomyces glabratus, 537, 24 h; outline: as §1
[5] = tested on: Candida albicans; test: Antifungal activity against fluconazole-resistant Candida albicans clinical isolate 1010 after 24 hrs by spectrophotometric analysis; assay type: functional; conditions: isolate 1010, 24 h; outline: as §2
[6] = tested on: Candida albicans; test: Antibiofilm activity against Candida albicans assessed inhibition of biofilm formation at 1024 ug/ml; assay type: functional
[7] = tested on: Candida albicans; test: Antifungal activity against Candida albicans infected in Sprague-Dawley rat vaginal infection model assessed as reduction in vaginal fungal burden at 1 mg/kg, administered intravaginally on day 1 to day 3 post fungal inoculation measured on day 4; assay type: functional, organism-based
Outline: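 Ovariectomized rats inoculated intravaginally with 0.1 mL of 1×10^7 CFU/mL C. albicans on days 10, 11 and 12 after surgery. Compound in saline with 1% DMSO (2, 4, 8 mg/mL) given intravaginally on days 1–3 post-inoculation. On day 4, 100 µL vaginal fluid plated on chloramphenicol SDA agar for CFU counts.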

[8] = tested on: Trichophyton rubrum; test: Antifungal activity against Trichophyton rubrum Cmccftla after 24 hrs by spectrophotometric analysis; assay type: functional; outline: as §1
[9] = tested on: Candida albicans; test: Antifungal activity against Candida albicans SC5314 after 24 hrs by spectrophotometric analysis; assay type: functional; conditions: SC5314, 24 h; outline: as §1
[10] = tested on: Candida albicans; test: Antifungal activity against fluconazole-resistant Candida albicans clinical isolate 032 after 24 hrs by spectrophotometric analysis; assay type: functional; conditions: isolate 032, 24 h; outline: as §2
[11] = tested on: Candida albicans; test: Antifungal activity against fluconazole-resistant Candida albicans isolate J38 clinical isolate after 24 hrs by spectrophotometric analysis; assay type: functional; conditions: isolate J38, 24 h; outline: as §2
[12] = tested on: Aspergillus fumigatus; test: Antifungal activity against Aspergillus fumigatus 07544 after 24 hrs by spectrophotometric analysis; assay type: functional; conditions: Aspergillus fumigatus, 07544, 24 h; outline: as §1
[13] = tested on: Candida albicans; test: Antifungal activity against fluconazole-resistant Candida albicans clinical isolate 103 after 24 hrs by spectrophotometric analysis; assay type: functional; conditions: isolate 103, 24 h; outline: as §2
[14] = tested on: Cryptococcus neoformans; test: Antifungal activity against Cryptococcus neoformans 32609 after 24 hrs by spectrophotometric analysis; assay type: functional; conditions: Cryptococcus neoformans, 32609, 24 h; outline: as §1
[15] = tested on: Candida albicans; test: Antifungal activity against Candida albicans SC5314 after 48 hrs by spectrophotometric analysis; assay type: functional; conditions: SC5314, 48 h
[16] = tested on: Candida albicans; test: Antibiofilm activity against Candida albicans SC5314 assessed inhibition of yeast-to-hypha morphological transition at 0.2 to 2 ug/ml after 3 hrs; assay type: functional, organism-based
Outline: (§3)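 Yeast-to-hypha transition in YPD with 10% (v/v) FBS across compound concentrations; cell morphology photographed after 3 h at 37°C.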

[17] = tested on: Candida albicans; test: Antibiofilm activity against Candida albicans SC5314 assessed inhibition of yeast-to-hypha morphological transition at 0.5 ug/ml after 3 hrs; assay type: functional, organism-based; outline: as §3

OC(Cn1cncn1)(Cn1cncn1)c1ccc(F)cc1F [FLUCONAZOLE]
MIC80 [1]: 32 µg/mL (≈ 104 µM) | MIC80 [2]: 2 µg/mL (≈ 6.53 µM) | MIC80 [3]: 2 µg/mL (≈ 6.53 µM) | MIC80 [4]: 2 µg/mL (≈ 6.53 µM) | MIC80 [5]: > 64 µg/mL | inhibition at 1024 µg/mL [6]: 60% | Activity [7]: Active | MIC80 [8]: 4 µg/mL (≈ 13.1 µM) | MIC80 [9]: 0.25 µg/mL (≈ 0.816 µM) | MIC80 [10]: > 64 µg/mL | MIC80 [11]: > 64 µg/mL | MIC80 [12]: > 64 µg/mL | MIC80 [13]: > 64 µg/mL | MIC80 [14]: 1 µg/mL (≈ 3.27 µM)

Cc1cnc2c(c1C)C(=O)c1sc([N+](=O)[O-])cc1C2=O
MIC80 [15]: 4 µg/mL (≈ 13.9 µM) | MIC80 [1]: 1 µg/mL (≈ 3.47 µM) | MIC80 [3]: 0.5 µg/mL (≈ 1.73 µM) | MIC80 [4]: 1 µg/mL (≈ 3.47 µM) | inhibition [16]: inactive | MIC80 [8]: 0.5 µg/mL (≈ 1.73 µM) | MIC80 [9]: 0.25 µg/mL (≈ 0.867 µM) | Activity [17]: Active | MIC80 [12]: 1 µg/mL (≈ 3.47 µM) | MIC80 [14]: 0.5 µg/mL (≈ 1.73 µM)

Cc1ccc(C(C)c2ccnc3c2C(=O)c2sc([N+](=O)[O-])cc2C3=O)o1 (centres undefined)
MIC80 [1]: 1 µg/mL (≈ 2.71 µM) | MIC80 [3]: > 64 µg/mL | MIC80 [4]: > 64 µg/mL | MIC80 [8]: 1 µg/mL (≈ 2.71 µM) | MIC80 [9]: > 64 µg/mL | MIC80 [12]: 32 µg/mL (≈ 86.9 µM) | MIC80 [14]: 0.25 µg/mL (≈ 0.679 µM)

O=C1c2ccccc2-c2nccc3ccnc1c23 [SAMPANGINE]
MIC80 [1]: > 64 µg/mL | MIC80 [3]: 4 µg/mL (≈ 17.2 µM) | MIC80 [4]: 16 µg/mL (≈ 68.9 µM) | MIC80 [8]: 16 µg/mL (≈ 68.9 µM) | MIC80 [9]: 0.5 µg/mL (≈ 2.15 µM) | MIC80 [12]: 16 µg/mL (≈ 68.9 µM) | MIC80 [14]: 2 µg/mL (≈ 8.61 µM)

Cc1ccnc2c1C(=O)c1scc(N)c1C2=O
MIC80 [1]: > 64 µg/mL | MIC80 [3]: > 64 µg/mL | MIC80 [4]: > 64 µg/mL | MIC80 [8]: > 64 µg/mL | MIC80 [9]: 32 µg/mL (≈ 131 µM) | MIC80 [12]: > 64 µg/mL | MIC80 [14]: > 64 µg/mL

CC(C)(C)c1cnc2c(c1)C(=O)c1sc([N+](=O)[O-])cc1C2=O
MIC80 [1]: 1 µg/mL (≈ 3.16 µM) | MIC80 [3]: 4 µg/mL (≈ 12.6 µM) | MIC80 [4]: 4 µg/mL (≈ 12.6 µM) | MIC80 [8]: 1 µg/mL (≈ 3.16 µM) | MIC80 [9]: 2 µg/mL (≈ 6.32 µM) | MIC80 [12]: 4 µg/mL (≈ 12.6 µM) | MIC80 [14]: 1 µg/mL (≈ 3.16 µM)

CC(C)(C)OC(=O)/C=C/c1ccnc2c1C(=O)c1sc([N+](=O)[O-])cc1C2=O
MIC80 [1]: 4 µg/mL (≈ 10.4 µM) | MIC80 [3]: 32 µg/mL (≈ 82.8 µM) | MIC80 [4]: > 64 µg/mL | MIC80 [8]: 8 µg/mL (≈ 20.7 µM) | MIC80 [9]: 16 µg/mL (≈ 41.4 µM) | MIC80 [12]: 32 µg/mL (≈ 82.8 µM) | MIC80 [14]: 4 µg/mL (≈ 10.4 µM)

CC(C)c1cnc2c(c1)C(=O)c1sc([N+](=O)[O-])cc1C2=O
MIC80 [1]: 1 µg/mL (≈ 3.31 µM) | MIC80 [3]: 4 µg/mL (≈ 13.2 µM) | MIC80 [4]: 4 µg/mL (≈ 13.2 µM) | MIC80 [8]: 1 µg/mL (≈ 3.31 µM) | MIC80 [9]: 2 µg/mL (≈ 6.62 µM) | MIC80 [12]: 4 µg/mL (≈ 13.2 µM) | MIC80 [14]: 0.5 µg/mL (≈ 1.65 µM)

Cc1ccnc2c1[C@H](O)c1sc([N+](=O)[O-])cc1[C@H]2O (relative stereo)
MIC80 [1]: > 64 µg/mL | MIC80 [3]: > 64 µg/mL | MIC80 [4]: > 64 µg/mL | MIC80 [8]: > 64 µg/mL | MIC80 [9]: > 64 µg/mL | MIC80 [12]: > 64 µg/mL | MIC80 [14]: > 64 µg/mL

Cc1ccnc2c1C(=O)c1sccc1C2=O
MIC80 [1]: > 64 µg/mL | MIC80 [3]: > 64 µg/mL | MIC80 [4]: 8 µg/mL (≈ 34.9 µM) | MIC80 [8]: 4 µg/mL (≈ 17.4 µM) | MIC80 [9]: 16 µg/mL (≈ 69.8 µM) | MIC80 [12]: 16 µg/mL (≈ 69.8 µM) | MIC80 [14]: 16 µg/mL (≈ 69.8 µM)

CC(c1ccccc1)c1ccnc2c1C(=O)c1sc([N+](=O)[O-])cc1C2=O (centres undefined)
MIC80 [1]: 1 µg/mL (≈ 2.74 µM) | MIC80 [3]: 4 µg/mL (≈ 11 µM) | MIC80 [4]: 8 µg/mL (≈ 22 µM) | MIC80 [8]: 1 µg/mL (≈ 2.74 µM) | MIC80 [9]: 4 µg/mL (≈ 11 µM) | MIC80 [12]: 4 µg/mL (≈ 11 µM) | MIC80 [14]: 0.5 µg/mL (≈ 1.37 µM)

Cc1cnc2c(c1)C(=O)c1sc([N+](=O)[O-])cc1C2=O
MIC80 [15]: 0.5 µg/mL (≈ 1.82 µM) | MIC80 [1]: 0.5 µg/mL (≈ 1.82 µM) | MIC80 [3]: 1 µg/mL (≈ 3.65 µM) | MIC80 [4]: 1 µg/mL (≈ 3.65 µM) | inhibition [16]: inactive | MIC80 [8]: 1 µg/mL (≈ 3.65 µM) | MIC80 [9]: 0.5 µg/mL (≈ 1.82 µM) | Activity [17]: Active | MIC80 [12]: 2 µg/mL (≈ 7.29 µM) | MIC80 [14]: 0.5 µg/mL (≈ 1.82 µM)

CCCCc1cnc2c(c1)C(=O)c1sc([N+](=O)[O-])cc1C2=O
MIC80 [1]: 1 µg/mL (≈ 3.16 µM) | MIC80 [3]: 4 µg/mL (≈ 12.6 µM) | MIC80 [4]: 4 µg/mL (≈ 12.6 µM) | MIC80 [8]: 1 µg/mL (≈ 3.16 µM) | MIC80 [9]: 2 µg/mL (≈ 6.32 µM) | MIC80 [12]: 4 µg/mL (≈ 12.6 µM) | MIC80 [14]: 0.5 µg/mL (≈ 1.58 µM)

Cc1ccnc2c1C(=O)c1cn(C)cc1C2=O
MIC80 [1]: > 64 µg/mL | MIC80 [3]: > 64 µg/mL | MIC80 [4]: > 64 µg/mL | MIC80 [8]: 64 µg/mL (≈ 283 µM) | MIC80 [9]: > 64 µg/mL | MIC80 [12]: > 64 µg/mL | MIC80 [14]: > 64 µg/mL

CCCCc1ccnc2c1C(=O)c1sc([N+](=O)[O-])cc1C2=O
MIC80 [1]: 2 µg/mL (≈ 6.32 µM) | MIC80 [3]: 1 µg/mL (≈ 3.16 µM) | MIC80 [4]: 4 µg/mL (≈ 12.6 µM) | MIC80 [8]: 4 µg/mL (≈ 12.6 µM) | MIC80 [9]: 1 µg/mL (≈ 3.16 µM) | MIC80 [12]: 64 µg/mL (≈ 202 µM) | MIC80 [14]: 0.5 µg/mL (≈ 1.58 µM)

Cc1ccnc2c1[C@H](O)c1sc([N+](=O)[O-])cc1[C@@H]2O (relative stereo)
MIC80 [1]: 8 µg/mL (≈ 28.7 µM) | MIC80 [3]: 8 µg/mL (≈ 28.7 µM) | MIC80 [4]: 2 µg/mL (≈ 7.19 µM) | MIC80 [8]: 2 µg/mL (≈ 7.19 µM) | MIC80 [9]: 2 µg/mL (≈ 7.19 µM) | MIC80 [12]: 16 µg/mL (≈ 57.5 µM) | MIC80 [14]: 4 µg/mL (≈ 14.4 µM)

O=C1c2cc([N+](=O)[O-])sc2C(=O)c2c(-c3ccccc3[N+](=O)[O-])ccnc21
MIC80 [1]: 8 µg/mL (≈ 21 µM) | MIC80 [3]: > 64 µg/mL | MIC80 [4]: > 64 µg/mL | MIC80 [8]: 16 µg/mL (≈ 42 µM) | MIC80 [9]: 16 µg/mL (≈ 42 µM) | MIC80 [12]: 64 µg/mL (≈ 168 µM) | MIC80 [14]: 4 µg/mL (≈ 10.5 µM)

O=C1c2cc([N+](=O)[O-])sc2C(=O)c2cccnc21
MIC80 [1]: 0.5 µg/mL (≈ 1.92 µM) | MIC80 [3]: 2 µg/mL (≈ 7.69 µM) | MIC80 [4]: 1 µg/mL (≈ 3.84 µM) | MIC80 [8]: 0.5 µg/mL (≈ 1.92 µM) | MIC80 [9]: 0.5 µg/mL (≈ 1.92 µM) | MIC80 [12]: 1 µg/mL (≈ 3.84 µM) | MIC80 [14]: 0.5 µg/mL (≈ 1.92 µM)
